A short description of data set [1]: melting temperature; fluorescence melt of hairpins on a sequencing array, two-state fit, raised by 9.35 °C to match UV melts. As to conditions: sodium 0.088 M. A digest of the protocol: (§1)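 Cy3 fluorescence of library hairpins on a sequenced MiSeq flow cell, with annealed Cy3 and quencher oligos, was imaged in 50 mM Na-HEPES pH 8.0, 25 mM NaCl in 2.5 °C steps up to 60 °C. Signals were normalised to pre-quench Cy3 and to control variants. Melting temperature and folding enthalpy came from bootstrapped two-state fits, inverse-variance combined over four replicates. Fitted temperatures were raised by 9.35 °C to match UV melts.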

A short description of data set [2]: folding enthalpy; higher = less favourable; fluorescence melt of hairpins on a sequencing array, two-state fit. As to conditions: sodium 0.088 M. In a few lines:
as §1

On to GATCACATGGTGATC ((((((...)))))), for which the Tm in data set [1] was determined as 61.1 °C. Besides, the folding enthalpy in data set [2] is -37 kcal/mol.
The like results for GATCACATGTGTGATC ((((((....)))))) were, in that order, 57.2 °C and -43.2 kcal/mol.
Take GATCACATTAGTGATC ((((((....)))))): the Tm in data set [1] is 59.2 °C. Besides, the folding enthalpy in data set [2] is -45 kcal/mol.
As for GATCACCACGTGATC ((((((...)))))), in data set [1], the Tm amounted to 58.9 °C. The folding enthalpy in data set [2] is -38.5 kcal/mol.
For GATCACCCAGTGATC ((((((...)))))), the Tm in data set [1] came out at 57.2 °C. For the same sequence, the folding enthalpy in data set [2] is -38.1 kcal/mol.
The like results for GATCACCCCTGTGATC ((((((....)))))) were, in that order, 55.6 °C and -47.6 kcal/mol.
Consider GATCACCCGAGTGATC ((((((....)))))), for which the Tm in data set [1] was 57 °C. In data set [2], the folding enthalpy is -41.3 kcal/mol.
Take GATCACCCGCGTGATC ((((((....)))))): the Tm in data set [1] was 54.5 °C. Further, in data set [2], the folding enthalpy was -48.3 kcal/mol.
On to GATCACCCTTGTGATC ((((((....)))))), for which the Tm in data set [1] worked out at 54.9 °C. The folding enthalpy in data set [2] is -43.7 kcal/mol.
Regarding GATCACCGAGGTGATC ((((((....)))))), in data set [1], the Tm was found to be 63.5 °C. Also, the folding enthalpy in data set [2] was -46.8 kcal/mol.
The matching figures for GATCACCGCAGTGATC ((((((....)))))): 59 °C and -40 kcal/mol.
The like results for GATCACCTCAGTGATC ((((((....)))))) were, in that order, 59.6 °C and -42.3 kcal/mol.
For the sequence GATCACGAAAGTGAGATC ((((((....)))..))), in data set [1], the Tm was 48.5 °C. Also, in data set [2], the folding enthalpy was -17 kcal/mol.
The like results for GATCACGAAAGTGATATC ((((((....)))..))) were, in that order, 50.5 °C and -17.3 kcal/mol.
The matching figures for GATCACGAAAGTGTTATC ((((((....)))..))): 28.4 °C and -9.57 kcal/mol.
The matching figures for GATCACGAGCGTGATC ((((((....)))))): 59.1 °C and -39.5 kcal/mol.
Regarding GATCACGAGTGTGATC ((((((....)))))), the Tm in data set [1] was 56.3 °C. The folding enthalpy in data set [2] is -37.7 kcal/mol.
The like results for GATCACGATCGTGATC ((((((....)))))) were, in that order, 59.6 °C and -47.4 kcal/mol.
As to GATCACGCGAGTGATC ((((((....)))))), the Tm in data set [1] amounted to 68.8 °C. Further, the folding enthalpy in data set [2] was -33.8 kcal/mol.
In the case of GATCACGCGGGTGATC ((((((....)))))), the Tm in data set [1] amounted to 57.1 °C. Moreover, the folding enthalpy in data set [2] is -32 kcal/mol.
Turning to GATCACGCTGGTGATC ((((((....)))))), in data set [1], the Tm was 58.2 °C. Besides, the folding enthalpy in data set [2] was -42.5 kcal/mol.
The matching figures for GATCACGGAAACGCGATC ((((.((....)).)))): 48.2 °C and -34.3 kcal/mol.
With GATCACGGAAACGTGGTC ((.((((....)))).)), in data set [1], the Tm was 53.8 °C. In addition, in data set [2], the folding enthalpy is -38.7 kcal/mol.
The matching figures for GATCACGGAAGTGATC ((((((....)))))): 68.9 °C and -29.3 kcal/mol.
The like results for GATCACGGTCGTGATC ((((((....)))))) were, in that order, 60.7 °C and -39.6 kcal/mol.
The like results for GATCACGTCCGTGATC ((((((....)))))) were, in that order, 61.1 °C and -41.6 kcal/mol.
Regarding GATCACTAAGTGATC ((((((...)))))), the Tm in data set [1] worked out at 55.2 °C. For the same sequence, in data set [2], the folding enthalpy is -33.9 kcal/mol.
The like results for GATCACTAATGTGATC ((((((....)))))) were, in that order, 55.1 °C and -35.2 kcal/mol.
The like results for GATCACTAGAGTGATC ((((((....)))))) were, in that order, 56.4 °C and -40.8 kcal/mol.
The like results for GATCACTCACGTGATC ((((((....)))))) were, in that order, 55.8 °C and -41.5 kcal/mol.
For GATCACTCAGGTGATC ((((((....)))))), the Tm in data set [1] is 57.4 °C. Moreover, the folding enthalpy in data set [2] is -37 kcal/mol.
The like results for GATCACTCCAGTGATC ((((((....)))))) were, in that order, 58.4 °C and -30.5 kcal/mol.
The like results for GATCACTCCCGTGATC ((((((....)))))) were, in that order, 55.8 °C and -47.2 kcal/mol.
As to GATCACTCTAGTGATC ((((((....)))))), in data set [1], the Tm turned out to be 59.9 °C. Further, the folding enthalpy in data set [2] is -40.4 kcal/mol.
GATCACTCTCGTGATC ((((((....)))))): in data set [1], the Tm stood at 55.7 °C. The folding enthalpy in data set [2] was -41.8 kcal/mol.
The matching figures for GATCACTCTGGTGATC ((((((....)))))): 58.8 °C and -39.8 kcal/mol.
With GATCACTGCCGTGATC ((((((....)))))), in data set [1], the Tm worked out at 55.9 °C. Moreover, in data set [2], the folding enthalpy is -44.5 kcal/mol.
The matching figures for GATCACTGGAGTGATC ((((((....)))))): 55.7 °C and -48.7 kcal/mol.
The like results for GATCACTGGTGTGATC ((((((....)))))) were, in that order, 58 °C and -36.7 kcal/mol.
The matching figures for GATCACTTATGTGATC ((((((....)))))): 56.7 °C and -37.5 kcal/mol.
On to GATCACTTCCGTGATC ((((((....)))))), for which, in data set [1], the Tm came to 56.5 °C. For the same sequence, the folding enthalpy in data set [2] is -35.8 kcal/mol.
For the sequence GATCACTTGAGTGATC ((((((....)))))), the Tm in data set [1] is 56.1 °C. In addition, the folding enthalpy in data set [2] is -42.4 kcal/mol.
The matching figures for GATCAGAAAGCTGATC ((((((....)))))): 43 °C and -31.6 kcal/mol.
For the sequence GATCAGAACCTGATC ((((((...)))))), in data set [1], the Tm worked out at 46.7 °C. In data set [2], the folding enthalpy is -36.2 kcal/mol.
The matching figures for GATCAGAAGTCTGATC ((((((....)))))): 49 °C and -30 kcal/mol.
With GATCAGACCCTGATC ((((((...)))))), the Tm in data set [1] worked out at 47.7 °C. For the same sequence, in data set [2], the folding enthalpy is -33.4 kcal/mol.
The matching figures for GATCAGACCTCTGATC ((((((....)))))): 48.4 °C and -40.6 kcal/mol.
The matching figures for GATCAGACGAAAGTCATC (((..(((....)))))): 23.3 °C and -9.11 kcal/mol.
The like results for GATCAGAGCGCTGATC ((((((....)))))) were, in that order, 49.1 °C and -27.4 kcal/mol.
In the case of GATCAGAGGCCTGATC ((((((....)))))), in data set [1], the Tm came to 48.5 °C. In addition, the folding enthalpy in data set [2] is -34.6 kcal/mol.
The matching figures for GATCAGAGGCTGATC ((((((...)))))): 48.7 °C and -32.9 kcal/mol.
As for GATCAGATACCTGATC ((((((....)))))), the Tm in data set [1] came out at 48 °C. For the same sequence, the folding enthalpy in data set [2] was -36.7 kcal/mol.
The like results for GATCAGATATCTGATC ((((((....)))))) were, in that order, 50.3 °C and -47.9 kcal/mol.
The matching figures for GATCAGATCCTGATC ((((((...)))))): 48.2 °C and -37 kcal/mol.
The matching figures for GATCAGATCGCTGATC ((((((....)))))): 48.9 °C and -28.2 kcal/mol.
Consider GATCAGATTACTGATC ((((((....)))))), for which the Tm in data set [1] amounted to 50 °C. Besides, the folding enthalpy in data set [2] is -30.3 kcal/mol.
The like results for GATCAGCAAACTGATC ((((((....)))))) were, in that order, 48.2 °C and -32 kcal/mol.
The like results for GATCAGCAACCTGATC ((((((....)))))) were, in that order, 46.2 °C and -33 kcal/mol.
As for GATCAGCAAGCTGATC ((((((....)))))), the Tm in data set [1] is 58.7 °C. The folding enthalpy in data set [2] is -33 kcal/mol.
As to GATCAGCACGCTGATC ((((((....)))))), the Tm in data set [1] is 62.3 °C. The folding enthalpy in data set [2] was -42.1 kcal/mol.
Consider GATCAGCATCCTGATC ((((((....)))))), for which the Tm in data set [1] came out at 48 °C. Also, the folding enthalpy in data set [2] was -32.5 kcal/mol.
Regarding GATCAGCCACTGATC ((((((...)))))), the Tm in data set [1] stood at 48.6 °C. The folding enthalpy in data set [2] is -32 kcal/mol.
On to GATCAGCCCACTGATC ((((((....)))))), for which the Tm in data set [1] was 51.6 °C. In data set [2], the folding enthalpy is -37.6 kcal/mol.
With GATCAGCCCCTGATC ((((((...)))))), the Tm in data set [1] was found to be 49.2 °C. Also, the folding enthalpy in data set [2] is -36.2 kcal/mol.
The matching figures for GATCAGCCTCTGATC ((((((...)))))): 47.9 °C and -38.5 kcal/mol.
The matching figures for GATCAGCCTGCTGATC ((((((....)))))): 64.1 °C and -41.5 kcal/mol.
The matching figures for GATCAGCGAACTGATC ((((((....)))))): 49.3 °C and -34.4 kcal/mol.
In the case of GATCAGCGACCTGATC ((((((....)))))), in data set [1], the Tm amounted to 47.4 °C. Moreover, in data set [2], the folding enthalpy is -31.3 kcal/mol.
The like results for GATCAGCGGCTGATC ((((((...)))))) were, in that order, 50.7 °C and -51 kcal/mol.
For the sequence GATCAGCGTTCTGATC ((((((....)))))), in data set [1], the Tm amounted to 49.8 °C. For the same sequence, in data set [2], the folding enthalpy is -37.3 kcal/mol.
GATCAGCTACTGATC ((((((...)))))): the Tm in data set [1] is 49.1 °C. The folding enthalpy in data set [2] was -35.2 kcal/mol.
In the case of GATCAGCTAGCTGATC ((((((....)))))), the Tm in data set [1] was found to be 62.1 °C. The folding enthalpy in data set [2] is -48 kcal/mol.
The matching figures for GATCAGCTCGCTGATC ((((((....)))))): 62.9 °C and -57.4 kcal/mol.
The like results for GATCAGGACACTGATC ((((((....)))))) were, in that order, 56.7 °C and -45.4 kcal/mol.
The like results for GATCAGGACGCTGATC ((((((....)))))) were, in that order, 54.2 °C and -41.7 kcal/mol.
As to GATCAGGACTCTGATC ((((((....)))))), the Tm in data set [1] amounted to 55.6 °C. Further, in data set [2], the folding enthalpy was -40.6 kcal/mol.

These data come from the array DNA melting data of Ke et al. (doi:10.1101/2024.01.08.574731).
